Data taken from ChEMBL document CHEMBL1143879, “Identification of novel series of human CCR1 antagonists” (Bioorg Med Chem Lett, 2008).

Key:
THP-1 = test: Inhibition of CCL3-induced chemotaxis in human THP1 cells after 2 hrs; format: functional, cell-based; conditions: THP-1, 2 h
How it was run: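 Calcein-labelled THP-1 cells washed in RPMI-1640 and resuspended at 5 × 10⁶/ml. Preincubated 30 min at 37 °C with compound or DMSO, then placed above a 5 µm polycarbonate filter in a Boyden chamber. The lower wells held 0.5 nM human MIP-1α with or without compound. Chamber incubated 2 h at 37 °C.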

[1] = molecular target: T1, C-C chemokine receptor type 1 (Homo sapiens, UniProt P32246); test: Antagonist activity at human CCR1 receptor expressed in THP1 cells assessed as human MIP-1-alpha-stimulated intracellular calcium level by FLIPR assay; format: functional, cell-based, THP-1
T1 sequence (P32246 whole entry): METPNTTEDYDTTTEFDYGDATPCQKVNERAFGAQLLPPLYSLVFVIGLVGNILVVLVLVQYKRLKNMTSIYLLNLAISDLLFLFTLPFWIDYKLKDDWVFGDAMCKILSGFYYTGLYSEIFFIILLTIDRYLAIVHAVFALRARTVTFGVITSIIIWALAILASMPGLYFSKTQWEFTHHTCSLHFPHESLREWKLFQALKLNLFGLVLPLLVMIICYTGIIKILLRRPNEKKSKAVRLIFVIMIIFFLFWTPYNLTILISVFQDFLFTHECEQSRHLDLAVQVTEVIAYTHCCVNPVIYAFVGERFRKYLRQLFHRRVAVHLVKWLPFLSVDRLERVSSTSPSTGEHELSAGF
How it was run: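 THP-1 cells in RPMI-1640 at 2 × 10⁶/ml, mixed 1:1 with calcium dye buffer, loaded 30 min at 37 °C with 2.5 mM probenecid. Cells spun down, resuspended in RPMI-1640 with 0.1% BSA and plated at 1.5 × 10⁵/well with or without compound. Stimulated with 5 nM human MIP-1α; intracellular Ca²⁺ change read by FLIPR. IC50, mean of at least two independent experiments.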

[2] = molecular target: T1, C-C chemokine receptor type 1; test: Displacement of [125I]MIP1-alpha from human CCR1 receptor expressed in THP1 cells; format: cell-based, THP-1
How it was run: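 THP-1 cells expressing CCR1, washed in PBS, at 5 × 10⁶/ml with compound or vehicle and 50 pM human [¹²⁵I]MIP-1α. Binding buffer: 50 mM Hepes pH 7.4, 5 mM MgCl₂, 1 mM CaCl₂, 0.5% BSA. Incubated 90 min at room temperature, then filtered on PEI-coated glass fibre and washed with buffer plus 0.5 M NaCl. Bound counts by scintillation. IC50, mean of triplicates in one experiment.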

[3] = Selectivity for human CCR1 receptor over CCR4 receptor

| IC50 (THP-1) | IC50 [1] | IC50 [2] | Selectivity ratio [3] | SMILES |
| --- | --- | --- | --- | --- |
| 296 nM | 230 nM | 240 nM | > 100 | O=S(=O)(NCCCN1CCC(O)(c2ccc(Cl)cc2)CC1)c1ccccc1-c1cccs1 |
| – | 1240 nM | 1270 nM | > 100 | O=S(=O)(c1ccccc1)N1CCC(N2CCC(O)(c3ccc(Cl)cc3)CC2)CC1 |
| 42 nM | 90 nM | 90 nM | > 100 | O=S(=O)(c1ccccc1Br)N1CCC(N2CCC(O)(c3ccc(Cl)cc3)CC2)CC1 |
